In ChEMBL document CHEMBL1128345, “Derivatives of 2-[[N-(Aminocarbonyl)-N-hydroxyamino]methyl]-1,4- benzodioxan as orally active 5-lipoxygenase inhibitors” (J Med Chem, 1995):
Where “and” joins values, the source holds several entries; their conditions need not be identical. Equal entries are not always repeated.

What was measured:
[1] = biological target: T1, Polyunsaturated fatty acid 5-lipoxygenase (Homo sapiens) (UniProt P09917); assay: Ex vivo inhibition of 5-LO was determined by the measurement of A-23187-stimulated LTB4 production in dog blood at 0.25h, following intravenous administration at the dose of 1.0 mg/kg; format: functional, organism-based; set-up: dose 1 mg/kg; settings: Canis lupus familiaris, target entry is the homologue from another species
T1 sequence (whole entry): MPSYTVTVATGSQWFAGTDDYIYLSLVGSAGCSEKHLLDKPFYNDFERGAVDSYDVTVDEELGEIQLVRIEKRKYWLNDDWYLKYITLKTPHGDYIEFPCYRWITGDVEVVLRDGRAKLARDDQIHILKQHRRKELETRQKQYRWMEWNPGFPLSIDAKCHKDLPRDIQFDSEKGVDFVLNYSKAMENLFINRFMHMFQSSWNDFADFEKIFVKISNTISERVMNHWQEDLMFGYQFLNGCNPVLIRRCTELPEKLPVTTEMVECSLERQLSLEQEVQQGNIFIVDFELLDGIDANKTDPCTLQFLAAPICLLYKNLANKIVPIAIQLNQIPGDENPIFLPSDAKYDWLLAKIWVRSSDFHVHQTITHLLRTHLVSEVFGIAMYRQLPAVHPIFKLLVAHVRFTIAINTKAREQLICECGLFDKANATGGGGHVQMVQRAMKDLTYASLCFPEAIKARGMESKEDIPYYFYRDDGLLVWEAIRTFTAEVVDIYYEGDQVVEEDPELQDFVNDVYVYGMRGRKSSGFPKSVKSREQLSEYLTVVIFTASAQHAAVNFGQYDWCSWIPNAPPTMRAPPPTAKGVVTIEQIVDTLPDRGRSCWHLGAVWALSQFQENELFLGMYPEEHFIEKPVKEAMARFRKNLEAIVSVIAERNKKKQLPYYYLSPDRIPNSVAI
In short: (§1)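 Dog ex vivo assay: compound given as a single iv dose. Whole blood drawn at set times after dosing was stimulated ex vivo with calcium ionophore A23187. LTB4 was quantitated by radioimmunoassay. Percent inhibition at each time point was calculated against the LTB4 value before dosing. n = 1–3 experiments per compound.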

[2] = biological target: T1, Polyunsaturated fatty acid 5-lipoxygenase (Homo sapiens); assay: Ex vivo inhibition of 5-LO was determined by the measurement of A-23187-stimulated LTB4 production in dog blood at 6.0h, following intravenous administration at the dose of 1.0 mg/kg; format: functional, organism-based; set-up: dose 1 mg/kg; settings: Canis lupus familiaris, target entry is the homologue from another species
In short: (§2)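 Dogs received a single iv dose. Whole blood was sampled at the stated time after dosing and stimulated ex vivo with calcium ionophore A23187. LTB4 was quantitated by radioimmunoassay. Percent inhibition was calculated against each animal's pre-dose LTB4 value. One to three experiments were run per dose.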

[3] = biological target: T1, Polyunsaturated fatty acid 5-lipoxygenase (Homo sapiens); assay: Ex vivo inhibition of 5-LO was determined by the measurement of A-23187-stimulated LTB4 production in dog blood at 1.0h, following intravenous administration at the dose of 1.0 mg/kg; format: functional, organism-based; set-up: dose 1 mg/kg; settings: Canis lupus familiaris, target entry is the homologue from another species; in short: as §2
[4] = Duration of action was defined as the period of time from maximum inhibition of A-23187-stimulated LTB4 formation to the time where 50% of maximum inhibition is reached
In short: (§3)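 Dogs got a single iv or oral dose. Whole blood was drawn at set times afterwards and stimulated ex vivo with the calcium ionophore A23187. LTB4 was measured by radioimmunoassay, and inhibition was taken as the change from the pre-dose LTB4 value. DA, the time from maximum inhibition to 50% of maximum, was read graphically from the plot of percent inhibition vs time.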

[5] = biological target: T1, Polyunsaturated fatty acid 5-lipoxygenase (Homo sapiens); assay: Ex vivo inhibition of 5-LO was determined by the measurement of A-23187-stimulated LTB4 production in dog blood at 3.0h, following intravenous administration at the dose of 1.0 mg/kg; format: functional, organism-based; set-up: dose 1 mg/kg; settings: Canis lupus familiaris, target entry is the homologue from another species; in short: as §2
[6] = biological target: T1, Polyunsaturated fatty acid 5-lipoxygenase (Homo sapiens); assay: Ex vivo inhibition of 5-LO was determined by the measurement of A-23187-stimulated LTB4 production in dog blood at 9.0h, following intravenous administration at the dose of 1.0 mg/kg; format: functional, organism-based; set-up: dose 1 mg/kg; settings: Canis lupus familiaris, target entry is the homologue from another species; in short: as §2
[7] = biological target: T1, Polyunsaturated fatty acid 5-lipoxygenase (Homo sapiens); assay: Ex vivo inhibition of 5-LO was determined by the measurement of A-23187-stimulated LTB4 production in dog blood at 0.5h, following intravenous administration at the dose of 1.0 mg/kg; format: functional, organism-based; set-up: dose 1 mg/kg; settings: Canis lupus familiaris, target entry is the homologue from another species; in short: as §2
[8] = biological target: T1, Polyunsaturated fatty acid 5-lipoxygenase (Homo sapiens); assay: Ex vivo inhibition of 5-LO was determined by the measurement of A-23187-stimulated LTB4 production in dog blood at 0.08h, following intravenous administration at the dose of 1.0 mg/kg; format: functional, organism-based; set-up: dose 1 mg/kg; settings: Canis lupus familiaris, target entry is the homologue from another species; in short: as §2
[9] = biological target: T1, Polyunsaturated fatty acid 5-lipoxygenase (Homo sapiens); assay: Ex vivo inhibition of 5-LO was determined by the measurement of A-23187-stimulated LTB4 production in dog blood at 24h, following intravenous administration at the dose of 1.0 mg/kg; format: functional, organism-based; set-up: dose 1 mg/kg; settings: Canis lupus familiaris, target entry is the homologue from another species; in short: as §2
[10] = biological target: T1, Polyunsaturated fatty acid 5-lipoxygenase (Homo sapiens); assay: Ex vivo inhibition of 5-lipoxygenase was determined by the measurement of A-23187-stimulated LTB4 production in dog blood at 0.5h, following intravenous administration at the dose of 1.0 mg/kg; format: functional, organism-based; set-up: dose 1 mg/kg; settings: Canis lupus familiaris, target entry is the homologue from another species; in short: as §2
[11] = biological target: T1, Polyunsaturated fatty acid 5-lipoxygenase (Homo sapiens); assay: Ex vivo inhibition of 5-lipoxygenase was determined by the measurement of A-23187-stimulated LTB4 production in dog blood at 0.08h, following intravenous administration at the dose of 1.0 mg/kg; format: functional, organism-based; set-up: dose 1 mg/kg; settings: Canis lupus familiaris, target entry is the homologue from another species; in short: as §2
[12] = biological target: T1, Polyunsaturated fatty acid 5-lipoxygenase (Homo sapiens); assay: Ex vivo inhibition of 5-lipoxygenase was determined by the measurement of A-23187-stimulated LTB4 production in dog blood at 6.0h, following intravenous administration at the dose of 1.0 mg/kg; format: functional, organism-based; set-up: dose 1 mg/kg; settings: Canis lupus familiaris, target entry is the homologue from another species; in short: as §2
[13] = biological target: T1, Polyunsaturated fatty acid 5-lipoxygenase (Homo sapiens); assay: Ex vivo inhibition of 5-lipoxygenase was determined by the measurement of A-23187-stimulated LTB4 production in dog blood at 24h, following intravenous administration at the dose of 1.0 mg/kg; format: functional, organism-based; set-up: dose 1 mg/kg; settings: Canis lupus familiaris, target entry is the homologue from another species; in short: as §2
[14] = biological target: T1, Polyunsaturated fatty acid 5-lipoxygenase (Homo sapiens); assay: Ex vivo inhibition of 5-lipoxygenase was determined by the measurement of A-23187-stimulated LTB4 production in dog blood at 0.25h, following intravenous administration at the dose of 1.0 mg/kg; format: functional, organism-based; set-up: dose 1 mg/kg; settings: Canis lupus familiaris, target entry is the homologue from another species; in short: as §1
[15] = biological target: T1, Polyunsaturated fatty acid 5-lipoxygenase (Homo sapiens); assay: Ex vivo inhibition of 5-lipoxygenase was determined by the measurement of A-23187-stimulated LTB4 production in dog blood at 1.0h, following intravenous administration at the dose of 1.0 mg/kg; format: functional, organism-based; set-up: dose 1 mg/kg; settings: Canis lupus familiaris, target entry is the homologue from another species; in short: as §2
[16] = biological target: T1, Polyunsaturated fatty acid 5-lipoxygenase (Homo sapiens); assay: Ex vivo inhibition of 5-lipoxygenase was determined by the measurement of A-23187-stimulated LTB4 production in dog blood at 9.0h, following intravenous administration at the dose of 1.0 mg/kg; format: functional, organism-based; set-up: dose 1 mg/kg; settings: Canis lupus familiaris, target entry is the homologue from another species; in short: as §2
[17] = Duration of action of 5-LO was defined as the period of time from maximum inhibition of A-23187-stimulated LTB4 formation to the time where 50% of maximum inhibition is reached; in short: as §3

SMILES | inhibition [1] | inhibition [2] | inhibition [3] | Duration of action [4] | inhibition [5] | inhibition [6] | inhibition [7] | inhibition [8] | inhibition [9] | inhibition [10] | inhibition [11] | inhibition [12] | inhibition [13] | inhibition [14] | inhibition [15] | inhibition [16] | Duration of action [17]
NC(=O)N(O)CC1COc2ccc(Oc3ccc(F)cc3)cc2O1 (stereo unspecified) |  |  |  | 8.2 h and 8.5 h |  |  |  |  |  | 94% | 94% | 63% | 17% | 98% | 92% | 34% and 48% | 
CCCCNC(=O)N(O)CC1COc2ccccc2O1 (stereo unspecified) |  |  |  | 0.7 h |  |  |  |  |  | 64% | 100% | 0% |  | 100% | 45% |  | 
NC(=O)N(O)C[C@H]1COc2ccc(Oc3ccc(F)cc3)cc2O1 |  |  |  |  |  |  |  |  |  |  |  |  |  |  |  |  | 8.4 h
CC(c1cc2ccccc2s1)N(O)C(N)=O (stereo unspecified) [ZILEUTON] |  |  |  | 8.5 h and 9.8 h |  |  |  |  |  | 91% | 96% | 56% | 27% | 94% | 87% | 47% | 

More lines, now with the values ahead:

inhibition [1] | inhibition [2] | inhibition [3] | Duration of action [4] | inhibition [5] | inhibition [6] | inhibition [7] | inhibition [8] | inhibition [9] | inhibition [10] | inhibition [11] | inhibition [12] | inhibition [13] | inhibition [14] | inhibition [15] | inhibition [16] | Duration of action [17] | SMILES
100% | 1% | 98% | 1.7 h | 14% | 9% | 100% | 100% | 2% |  |  |  |  |  |  |  |  | NC(=O)N(O)CC1COc2cc(Oc3ccccc3)ccc2O1 (stereo unspecified)
 |  |  | 4 h |  |  |  |  |  | 100% | 100% | 22% | 4% | 100% | 100% | 0% |  | NC(=O)N(O)CC1COc2ccc(Oc3ccccc3)cc2O1 (stereo unspecified)
 | 15% |  | 3.8 h and 3.7 h |  | 0% |  |  | 0% | 100% | 100% |  |  | 100% | 100% |  |  | NC(=O)N(O)C[C@@H]1COc2ccc(Oc3ccc(F)cc3)cc2O1
 |  |  | 1.5 h |  |  |  |  |  | 98% | 100% | 0% | 0% | 100% | 74% | 9% |  | CNC(=O)N(O)CC1COc2ccc(Oc3ccccc3)cc2O1 (stereo unspecified)
